Rows were chosen to be rich in hits. Some 2.3% of all compounds tested hit in one or more screens of this group.
FLuc inhib CS – counter-screen for luciferase assay inhibitors: firefly luciferase inhibition | P08659 | ATPLite firefly luciferase biochemical luminescence, 10 min | inhibition, % at 10 µM | actives 1.5% (n = 200,000) | AID 1006;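 active = inhibition above about 50% when tested at 10 µM, limit read from the data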
Target sequence (P08659 whole entry, looked up): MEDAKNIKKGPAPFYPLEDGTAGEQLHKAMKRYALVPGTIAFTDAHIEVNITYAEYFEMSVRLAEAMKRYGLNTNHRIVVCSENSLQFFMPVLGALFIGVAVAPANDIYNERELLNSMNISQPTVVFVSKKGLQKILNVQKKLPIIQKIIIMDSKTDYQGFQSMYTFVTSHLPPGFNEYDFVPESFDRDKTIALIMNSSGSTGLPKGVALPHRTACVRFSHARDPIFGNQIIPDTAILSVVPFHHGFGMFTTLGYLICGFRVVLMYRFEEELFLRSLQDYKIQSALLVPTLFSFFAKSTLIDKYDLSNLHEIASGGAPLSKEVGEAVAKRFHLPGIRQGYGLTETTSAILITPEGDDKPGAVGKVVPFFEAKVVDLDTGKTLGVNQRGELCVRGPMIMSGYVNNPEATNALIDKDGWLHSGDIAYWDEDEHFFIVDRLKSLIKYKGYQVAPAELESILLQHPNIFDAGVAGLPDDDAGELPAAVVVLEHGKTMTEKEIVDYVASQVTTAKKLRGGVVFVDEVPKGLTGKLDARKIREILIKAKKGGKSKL
FLuc act counter – affects firefly luciferase, flagging false hits in luciferase stimulation screens; P08659; ATPlite luciferase biochemical, luminescence, 10 min; 0 = ATP-free wells, 1 = DMSO control; activation factor at 10 µM; 200,000 tested, under 10 active;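 active = luciferase activation factor, scaled between plate controls, of at least 2 with compound at 10 µM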
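assay system = Luciferase/luciferin detection reagent, cell-free biochemical luciferase assay | also added = ATP substrate | times = 10 min post-reagent at room temperature | measured by = luminescence from luciferase reaction | measure = luciferase activation, seen as luminescence increase over controls | benchmarks = low control with PBS replacing ATP, high control enzyme plus ATP without compound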
Diaphorase act – activates diaphorase or chemically reduces, flagging diaphorase assay artifacts; activation factor at 20 µM; actives 0.005% (n = 190,000); Diaphorase/resazurin coupled assay, resorufin fluorescence, 16 min; active compounds read high; 1 = vehicle wells, 0 = NADH-free wells;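 active = diaphorase activity raised at least twofold by the compound at 20 µM; inactive = activation factor below 2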
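Test system: Clostridium kluyveri diaphorase, purified enzyme; input: enzyme 0.07 U/mL final; buffer or medium: 50 mM HEPES pH 7.4 with 4.542 mM MgCl2, 0.005% Tween 20; also added: 0.114 mM NADH and 0.1 mM resazurin, final amounts; schedule: 16 min enzyme reaction, ambient temperature; technique: fluorescence of resorufin, 544 nm excitation, 590 nm emission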
G6PDH counter – inhibits Leuconostoc G6PDH, flagging false hits in G6PDH-based assays. Purified L. mesenteroides G6PDH, diaphorase/resazurin coupled fluorescence, 45 min. inhibition, % at 5 µM. actives 0.12% (n = 200,000). AID 1020; in the data active = inhibition above about 50%
Diaph inh CS – diaphorase inhibition or chemical oxidation counter-screen | diaphorase resazurin-to-resorufin fluorescence, NADH, 16 min; bacterial (C. kluyveri) enzyme, not human | inhibition, % at 20 µM | actives 0.69% (n = 190,000) | AID 1217;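 active = primary screen inhibition at 20 µM above a set limit, cut at about 50% in these data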;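 also: plate controls were DMSO with full reaction for no effect and wells lacking NADH for full effect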
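Assay system: diaphorase enzyme from Clostridium kluyveri. Quantity: enzyme working solution with 0.14 U/mL diaphorase. Schedule: reaction incubation of 16 min at room temperature. Technique: resorufin fluorescence, excitation 544 nm, emission 590 nm. Controls: No-NADH positive control and DMSO neutral control.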
An asterisk follows results filed as active.

`COc1ccccc1NC(=O)c1ccc(Cl)c(S(=O)(=O)N2CCOCC2)c1` gave FLuc inhib CS -5, FLuc act counter 1, Diaphorase act 0.8, G6PDH counter 5 and Diaph inh CS 19.
Screening Cc1nc2ccc(-c3nc4ccccc4o3)cc2[nH]1 returned FLuc inhib CS 63*, FLuc act counter 0.4, Diaphorase act 0.9, G6PDH counter 2 and Diaph inh CS 13.
For CCCC(=O)OCCNc1cc(SCc2ccco2)c2nonc2c1[N+](=O)[O-] the results were FLuc inhib CS 7, FLuc act counter 0.9, Diaphorase act 0.3, G6PDH counter -6 and Diaph inh CS 71*.
COC(=O)CSc1cnc2ccccc2n1 was read as FLuc inhib CS -11, FLuc act counter 1.1, Diaphorase act 0.9, G6PDH counter 6 and Diaph inh CS 8.
CSc1ncccc1C(=O)OCC(=O)Nc1cc(C(F)(F)F)ccc1N1CCOCC1 was read as FLuc inhib CS -3, FLuc act counter 1, Diaphorase act 0.7, G6PDH counter 9 and Diaph inh CS 28.
CCCCn1c(Cc2ccccc2)nnc1SCC(=O)Nc1cc(C)on1 was read as FLuc inhib CS -6, FLuc act counter 1.1, Diaphorase act 0.4, G6PDH counter -1 and Diaph inh CS 59*.
For CC(C)(C)N(Cc1ccccc1)C(=O)COC(=O)Cn1cnc2ccccc2c1=O the results were FLuc inhib CS -3, FLuc act counter 1, Diaphorase act 0.9, G6PDH counter -1 and Diaph inh CS 7.
Screening Cc1ccc(O)c(N=CC2=C(O)c3ccccc3C2=O)c1 returned FLuc inhib CS 32, FLuc act counter 0.7, Diaphorase act 0.8, G6PDH counter 9 and Diaph inh CS 22.
For O=C(COC(=O)CCC(NC(=O)OCc1ccccc1)C(=O)OCC(=O)Nc1ccccc1)Nc1ccccc1 (configuration not stated) the results were FLuc inhib CS -8, FLuc act counter 1.1, Diaphorase act 0.9, G6PDH counter 5 and Diaph inh CS 13.
COCCNC(=S)N1CCN(Cc2cccc(OC)c2)CC1 was read as FLuc inhib CS -6, FLuc act counter 1.1, Diaphorase act 0.9, G6PDH counter 8 and Diaph inh CS 5.
Screening CCCc1ccc(-c2cc(C(=O)NCCc3ccc(S(N)(=O)=O)cc3)c3ccccc3n2)cc1 returned FLuc inhib CS 64*, FLuc act counter 0.4, Diaphorase act 0.9, G6PDH counter 8 and Diaph inh CS 15.
For O=C(Nc1ccccc1)c1cccc(S(=O)(=O)N2CCCCC2)c1 the results were FLuc inhib CS -10, FLuc act counter 1.1, Diaphorase act 1, G6PDH counter 6 and Diaph inh CS 2.
`Cc1cc2cc(C)c3nnc(SCC(=O)Nc4ccc(S(=O)(=O)N5CCCCC5)cc4)n3c2cc1C` gave FLuc inhib CS -5, FLuc act counter 1, Diaphorase act 0.9, G6PDH counter 1 and Diaph inh CS 13.
Screening COc1ccc(/C=N/NC(=O)CCN2CCN(c3ccccc3)CC2)c(OC)c1OC returned FLuc inhib CS -6, FLuc act counter 1.1, Diaphorase act 1, G6PDH counter -21 and Diaph inh CS 3.
Screening COc1cc(/C=C(/C(=O)c2cccs2)c2nc3ccccc3[nH]2)cc(OC)c1O returned FLuc inhib CS 77*, FLuc act counter 0.2, Diaphorase act 0.8, G6PDH counter 16 and Diaph inh CS 22.
Screening COc1ccccc1NS(=O)(=O)c1ccc(Cl)c(NC(=O)C(C)N2C(=O)c3ccccc3C2=O)c1 (configuration not stated) returned FLuc inhib CS 3, FLuc act counter 1, Diaphorase act 0.8, G6PDH counter 4 and Diaph inh CS 18.
Screening N/C(=N\OC(=O)c1ccc2c(c1)OCO2)c1cccc([N+](=O)[O-])c1 returned FLuc inhib CS 96*, FLuc act counter 0, Diaphorase act 0.9, G6PDH counter 7 and Diaph inh CS 12.
COc1cc(Cl)cc(/C=N/NC(N)=O)c1O was read as FLuc inhib CS -3, FLuc act counter 1, Diaphorase act 0.7, G6PDH counter 54* and Diaph inh CS 26.
c1cncc(Nc2nc(-c3cccnc3)cs2)c1 was read as FLuc inhib CS -1, FLuc act counter 1, Diaphorase act 0.8, G6PDH counter -2 and Diaph inh CS 21.
